ChEMBL document CHEMBL6153064, “Structure-based discovery of novel diarylpyrimidines as potent and selective Non-Nucleoside reverse transcriptase inhibitors: From CH(CN)-Biphenyl-Diarylpyrimidines to CNNH2-Biphenyl-Diarylpyrimidines” (Eur J Med Chem, 2025)

Legend:
[1] = tested on: Human immunodeficiency virus 1; assay: Antiviral activity against wild type HIV-1 IIIB infected in human MT4 cells […]; assay type: functional, organism-based; conditions: Human immunodeficiency virus 1, IIIB
[2] = Cytotoxicity against human MT4 cells by MTT assay; assay type: toxicity, cell-based
[3] = Selectivity index, ratio of CC50 for cytotoxicity against human MT4 cells to EC50 for antiviral activity against wild type HIV-1 IIIB infected in human MT4 cells; assay type: toxicity, cell-based; conditions: read-out: Ratio CC50/EC50
Summary of the method: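 Selectivity index calculated as CC50/EC50 ratio, both values from MTT viability readout in MT-4 cells, antiviral arm using wild-type HIV-1 IIIB.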

[4] = tested on: Human immunodeficiency virus 1; assay: Antiviral activity against HIV-1 harboring K103N mutant infected in human MT4 cells […]; assay type: functional, organism-based; conditions: Human immunodeficiency virus 1, MT4
[5] = tested on: Human immunodeficiency virus 1; assay: Antiviral activity against HIV-1 harboring Y188L mutant infected in human MT4 cells assessed as inhibition of virus-induced cytopathic effect by MTT assay; conditions: Human immunodeficiency virus 1, MT4
[6] = tested on: Human immunodeficiency virus 1; assay: Antiviral activity against HIV-1 harboring E138K mutant infected in human MT4 cells […]; assay type: functional, organism-based; conditions: Human immunodeficiency virus 1, MT4
[7] = tested on: Human immunodeficiency virus 1; assay: Antiviral activity against HIV-1 harboring L100I mutant infected in human MT4 cells […]; assay type: functional, organism-based; conditions: Human immunodeficiency virus 1, MT4
[8] = tested on: Human immunodeficiency virus 1; assay: Antiviral activity against HIV-1 harboring Y181C mutant infected in human MT4 cells […]; assay type: functional, organism-based; conditions: Human immunodeficiency virus 1, MT4
[9] = target: Human immunodeficiency virus type 1 reverse transcriptase (Human immunodeficiency virus 1, UniProt Q72547); assay: Inhibition of wild type HIV-1 Reverse transcriptase

Compound | EC50 [1] [nM] | CC50 [2] [nM] | selectivity ratio [3] | EC50 [4] [nM] | EC50 [5] [nM] | EC50 [6] [nM] | EC50 [7] [nM] | EC50 [8] [nM] | IC50 [9] [nM]
COc1cc(-c2ccc(C#N)cc2)ccc1C(NC(C)C)c1ccnc(Nc2ccc(C#N)cc2)n1 (configuration not stated) | 211 | 20000 | 94 |  |  |  |  |  | 
CCCNC(c1ccnc(Nc2ccc(C#N)cc2)n1)c1ccc(-c2ccc(C#N)cc2)cc1Cl (configuration not stated) | 184 | > 261000 | > 1420 |  |  |  |  |  | 
N#Cc1ccc(Nc2nccc(/C(=N/N)c3ccc(-c4ccc(C#N)cc4)cc3OC(F)(F)F)n2)cc1 | 40 | 171000 | 4310 | 182 | 1480 | 340 | 180 | 260 | 72
N#Cc1ccc(Nc2nccc(C(NCCCl)c3ccc(-c4ccc(C#N)cc4)cc3Cl)n2)cc1 (configuration not stated) | 42 | 243000 | 5890 |  |  |  |  |  | 
CCNC(c1ccnc(Nc2ccc(C#N)cc2)n1)c1ccc(-c2ccc(C#N)cc2)cc1C(F)(F)F (configuration not stated) | 153 | 22000 | 146 |  |  |  |  |  | 
N#Cc1ccc(Nc2nccc(C(C#N)c3ccc(-c4ccc(C#N)cc4)cc3F)n2)cc1 (configuration not stated) |  | 36000 | 1360 | 900 | 9810 | 170 | 1210 | 870 | 
Cc1ccnc2c1NC(=O)c1cccnc1N2C1CC1 [NEVIRAPINE] |  |  |  |  | > 15000 |  | 2060 |  | 
N#Cc1ccc(Nc2nccc(C(NC3CC3)c3ccc(-c4ccc(C#N)cc4)cc3OC(F)(F)F)n2)cc1 (configuration not stated) | 589 | 73000 | 125 |  |  |  |  |  | 
N#Cc1ccc(Nc2nccc(C(NCCF)c3ccc(-c4ccc(C#N)cc4)cc3Cl)n2)cc1 (configuration not stated) | 77 | > 259000 | > 3370 |  |  |  |  |  | 
CCNC(c1ccnc(Nc2ccc(C#N)cc2)n1)c1ccc(-c2ccc(C#N)cc2)cc1OC(F)(F)F (configuration not stated) | 505 | 21000 | 43 |  |  |  |  |  | 
CC(C)NC(c1ccnc(Nc2ccc(C#N)cc2)n1)c1ccc(-c2ccc(C#N)cc2)cc1C(F)(F)F (configuration not stated) | 1190 | 29000 | 25 |  |  |  |  |  | 
N#Cc1ccc(Nc2nccc(C(NC3CC3)c3ccc(-c4ccc(C#N)cc4)cc3Cl)n2)cc1 (configuration not stated) | 147 | > 262000 | > 1800 |  |  |  |  |  | 
C/N=C(/c1ccnc(Nc2ccc(C#N)cc2)n1)c1ccc(-c2ccc(C#N)cc2)cc1C(F)(F)F | 35 | 119000 | 3280 | 415 | 3030 | 290 | 352 | 435 | 180
CCCNC(c1ccnc(Nc2ccc(C#N)cc2)n1)c1ccc(-c2ccc(C#N)cc2)cc1OC(F)(F)F (configuration not stated) | 662 | 27000 | 40 |  |  |  |  |  | 
C/N=C(/c1ccnc(Nc2ccc(C#N)cc2)n1)c1ccc(-c2ccc(C#N)cc2)cc1OC(F)(F)F | 13 | > 251000 | > 19100 | 281 | 20100 | 122 | 301 | 361 | 221
CC(C)NC(c1ccnc(Nc2ccc(C#N)cc2)n1)c1ccc(-c2ccc(C#N)cc2)cc1Cl (configuration not stated) | 230 | 30000 | 130 |  |  |  |  |  | 
CCNC(c1ccnc(Nc2ccc(C#N)cc2)n1)c1ccc(-c2ccc(C#N)cc2)cc1OC (configuration not stated) | 326 | 20000 | 60 |  |  |  |  |  | 
N#Cc1ccc(Nc2nccc(C(NC3CC3)c3ccc(-c4ccc(C#N)cc4)cc3F)n2)cc1 (configuration not stated) | 630 | > 271000 | > 431 |  |  |  |  |  | 
CCNC(c1ccnc(Nc2ccc(C#N)cc2)n1)c1ccc(-c2ccc(C#N)cc2)cc1F (configuration not stated) | 357 | 31000 | 87 |  |  |  |  |  | 
N#Cc1ccc(Nc2nccc(C(NCCCO)c3ccc(-c4ccc(C#N)cc4)cc3Cl)n2)cc1 (configuration not stated) | 67 | 23000 | 345 |  |  |  |  |  | 
CC(C)NC(c1ccnc(Nc2ccc(C#N)cc2)n1)c1ccc(-c2ccc(C#N)cc2)cc1OC(F)(F)F (configuration not stated) | 927 | 23000 | 24 |  |  |  |  |  | 
Cc1cc(-c2ccc(C#N)cc2)ccc1/C(=N\N)c1ccnc(Nc2ccc(C#N)cc2)n1 | 7 | > 291000 | > 45000 | 17 | 442 | 13 | 16 | 47 | 23
N#Cc1ccc(Nc2nccc(/C(=N/N)c3ccc(-c4ccc(C#N)cc4)cc3Cl)n2)cc1 | 6 | 212000 | 33300 | 49 | 778 | 76 | 22 | 67 | 36

Compound | EC50 [1] [nM] | CC50 [2] [nM] | selectivity ratio [3] | EC50 [4] [nM] | EC50 [5] [nM] | EC50 [6] [nM] | EC50 [7] [nM] | EC50 [8] [nM] | IC50 [9] [nM]
CCNC(c1ccnc(Nc2ccc(C#N)cc2)n1)c1ccc(-c2ccc(C#N)cc2)cc1Cl (configuration not stated) | 99 | 19000 | 187 |  |  |  |  |  | 
N#CCCNC(c1ccnc(Nc2ccc(C#N)cc2)n1)c1ccc(-c2ccc(C#N)cc2)cc1Cl (configuration not stated) | 71 | > 255000 | > 3600 |  |  |  |  |  | 
Cc1cc(-c2ccc(C#N)cc2)ccc1C(NC(C)C)c1ccnc(Nc2ccc(C#N)cc2)n1 (configuration not stated) | 166 | 82000 | 495 |  |  |  |  |  | 
N#Cc1ccc(Nc2nccc(C(NC3CC3)c3ccc(-c4ccc(C#N)cc4)cc3C(F)(F)F)n2)cc1 (configuration not stated) | 294 | 75000 | 250 |  |  |  |  |  | 
N#Cc1ccc(Nc2nccc(C(NCC(F)(F)F)c3ccc(-c4ccc(C#N)cc4)cc3Cl)n2)cc1 (configuration not stated) | 231 | > 241000 | > 1070 |  |  |  |  |  | 
CCCNC(c1ccnc(Nc2ccc(C#N)cc2)n1)c1ccc(-c2ccc(C#N)cc2)cc1OC (configuration not stated) | 131 | 14000 | 110 |  |  |  |  |  | 
C/N=C(/c1ccnc(Nc2ccc(C#N)cc2)n1)c1ccc(-c2ccc(C#N)cc2)cc1OC | 8 | 16000 | 1960 | 169 | 4460 | 83 | 293 | 293 | 61
N#Cc1ccc(Nc2nccc(C(NCCCCl)c3ccc(-c4ccc(C#N)cc4)cc3Cl)n2)cc1 (configuration not stated) | 195 | > 244000 | > 1260 |  |  |  |  |  | 
CNC(c1ccnc(Nc2ccc(C#N)cc2)n1)c1ccc(-c2ccc(C#N)cc2)cc1C (configuration not stated) | 33 | 12000 | 367 | 743 | 9200 | 279 | 2440 | 1090 | 153
CC(C)NC(c1ccnc(Nc2ccc(C#N)cc2)n1)c1ccc(-c2ccc(C#N)cc2)cc1F (configuration not stated) | 649 | 45000 | 70 |  |  |  |  |  | 
CCCNC(c1ccnc(Nc2ccc(C#N)cc2)n1)c1ccc(-c2ccc(C#N)cc2)cc1F (configuration not stated) | 259 | > 270000 | > 1060 |  |  |  |  |  | 
Cc1cc(-c2ccc(C#N)cc2)ccc1C(NC1CC1)c1ccnc(Nc2ccc(C#N)cc2)n1 (configuration not stated) | 156 | > 274000 | > 1760 |  |  |  |  |  | 
N#Cc1ccc(Nc2nccc(/C(=N/N)c3ccc(-c4ccc(C#N)cc4)cc3C(F)(F)F)n2)cc1 | 31 | 68000 | 2170 | 106 | 1140 | 68 | 58 | 134 | 58
COc1cc(-c2ccc(C#N)cc2)ccc1C(NC1CC1)c1ccnc(Nc2ccc(C#N)cc2)n1 (configuration not stated) | 72 | 123000 | 1680 |  |  |  |  |  | 
C/N=C(/c1ccnc(Nc2ccc(C#N)cc2)n1)c1ccc(-c2ccc(C#N)cc2)cc1Cl | 6 | > 45000 | > 7140 | 129 | 3810 | 51 | 149 | 192 | 69
N#Cc1ccc(Nc2nccc(C(NCCO)c3ccc(-c4ccc(C#N)cc4)cc3Cl)n2)cc1 (configuration not stated) | 92 | 22000 | 238 |  |  |  |  |  | 
CCCNC(c1ccnc(Nc2ccc(C#N)cc2)n1)c1ccc(-c2ccc(C#N)cc2)cc1C(F)(F)F (configuration not stated) | 1010 | 90000 | 87 |  |  |  |  |  | 
O=C1Nc2ccc(Cl)cc2[C@@](C#CC2CC2)(C(F)(F)F)O1 [EFAVIRENZ] |  | > 6300 |  |  |  |  |  | 8 | 
C/N=C(/c1ccnc(Nc2ccc(C#N)cc2)n1)c1ccc(-c2ccc(C#N)cc2)cc1C | 12 | > 47000 | > 3940 | 373 | > 46700 | 82 | 1540 | 420 | 58
CCNC(c1ccnc(Nc2ccc(C#N)cc2)n1)c1ccc(-c2ccc(C#N)cc2)cc1C (configuration not stated) | 63 | 12000 | 188 |  |  |  |  |  | 
N#Cc1ccc(Nc2nccc(/C(=N/N)c3c(F)cc(-c4ccc(C#N)cc4)cc3F)n2)cc1 | 9 | 23000 | 2480 | 44 | > 23100 | 38 | 16 | 64 | 31
N#Cc1ccc(Nc2nccc(/C(=N/N)c3ccc(-c4ccc(C#N)cc4)cc3F)n2)cc1 | 7 | > 46000 | > 6210 | 125 | > 46100 | 194 | 69 | 210 | 20
CCCNC(c1ccnc(Nc2ccc(C#N)cc2)n1)c1ccc(-c2ccc(C#N)cc2)cc1C (configuration not stated) | 146 | > 273000 | > 1870 |  |  |  |  |  | 
